Screening data as filed in PubChem.
APJ antagonist – antagonists of human APJ apelin receptor. CHO-K1 APJ beta-arrestin complementation, luminescence. inhibition, % at 20 µM. hit rate 0.32% among 330,000;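 active = inhibition above about 40% at 20 µM, limit read from the data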;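 note: cells challenged with 10 nM apelin-13 agonist together with compound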
CCR6 antag – CCR6 (human) receptor antagonism | P51684 | CHO-K1 CCR6 PathHunter beta-arrestin, luminescence, CCL20-stimulated | inhibition, % at 20 µM | hit rate 0.49% among 340,000 | AID 493098;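 active = compounds whose inhibition of the agonist-driven luminescence signal at 20 µM reaches about 50%, limit read from the data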;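 note: cells stimulated with CCL20 at 14 nM final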
Target sequence (P51684 whole entry, looked up): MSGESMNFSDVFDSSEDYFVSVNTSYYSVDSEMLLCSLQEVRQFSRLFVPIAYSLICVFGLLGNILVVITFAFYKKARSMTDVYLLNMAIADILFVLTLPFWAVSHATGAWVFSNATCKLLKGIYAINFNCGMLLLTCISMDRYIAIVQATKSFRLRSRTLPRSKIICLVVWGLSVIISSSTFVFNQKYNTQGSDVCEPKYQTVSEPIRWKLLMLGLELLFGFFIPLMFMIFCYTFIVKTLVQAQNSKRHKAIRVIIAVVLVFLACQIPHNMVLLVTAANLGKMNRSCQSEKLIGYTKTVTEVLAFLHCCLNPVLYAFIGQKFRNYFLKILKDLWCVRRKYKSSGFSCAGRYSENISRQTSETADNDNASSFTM
EBI2 antag – antagonists of human EBI2 receptor | P32249 | EBI2 beta-arrestin recruitment, luminescence, 7a,25-OHC stimulated | inhibition, % at 5 µM | hit rate 0.81% among 360,000 | AID 651636; in the data active = inhibition above about 38%;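 note: enzyme fragment complementation signal reports receptor beta-arrestin coupling in cells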
Target sequence (P32249 whole entry, looked up, the tested form may be a part): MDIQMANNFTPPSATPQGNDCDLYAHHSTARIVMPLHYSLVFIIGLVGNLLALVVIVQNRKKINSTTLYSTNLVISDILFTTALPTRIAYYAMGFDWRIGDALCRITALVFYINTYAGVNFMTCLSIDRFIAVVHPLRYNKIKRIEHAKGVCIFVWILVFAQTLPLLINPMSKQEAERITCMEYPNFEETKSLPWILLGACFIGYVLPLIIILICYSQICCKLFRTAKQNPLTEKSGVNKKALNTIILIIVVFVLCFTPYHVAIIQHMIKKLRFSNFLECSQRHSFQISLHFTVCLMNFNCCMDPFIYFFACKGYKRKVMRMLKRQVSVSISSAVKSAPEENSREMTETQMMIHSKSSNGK
APJ ag – agonists of human APJ apelin receptor | CHO-K1 APJ PathHunter beta-arrestin, luminescence; 0% DMSO wells, 100% apelin | activation, % at 20 µM | hit rate 0.11% among 330,000 | AID 2520;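 active = activation more than six SD over the plate average, tested at 20 µM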
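Incubation: overnight seeding, 90 min compound at 25 °C, 1 h detection; test system: PathHunter CHO-K1 APJ (AGTRL-1) beta-arrestin reporter cells; amount: 1000 cells/well; doses: one dose, 20 µM compound, 1% DMSO; measured by: beta-gal luminescence; measure: agonist-driven arrestin binding to APJ; benchmarks: negative DMSO alone, positive Apelin-13 at 10 nM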
CXCR6 block – blocks human CXCR6 beta-arrestin recruitment; O00574; CHO-K1 PathHunter CXCR6 beta-arrestin, luminescence; inhibition, % at 20 µM; hit rate 0.36% among 360,000; in the data active = inhibition above about 34%, passing the limit was not always enough;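 note: antagonist mode with CXCL16 agonist at 10 nM final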
Of the large screens only hits and unclear results are named; the others gave an inactive call. Only some compounds are listed: those with a hit (about 1.5% of all), similar ones and a draw of the others.

O=S(=O)(Nc1ccccc1F)c1cccc(NC(=S)NCCN2CCOCC2)c1	none
COc1ccccc1N1CCN(Cc2ccc(O)c3ncccc23)CC1	EBI2 antag 72.6
O=C1C2C(C(=O)N1/N=C/c1cc(Br)cc([N+](=O)[O-])c1O)C1C=CC2C12CC2 (stereo unspecified)	CCR6 antag 52
O=C(CCc1ccccc1)NNC(=S)NC(=O)c1ccccc1	CCR6 antag 69
CC(=O)N1N=C(c2cccc([N+](=O)[O-])c2)OC1c1ccccc1Cl (stereo unspecified)	CCR6 antag 50.2
Cc1csc(SC(C)C(=O)Nc2ccccc2C)n1 (stereo unspecified)	none
O=C(O)CNS(=O)(=O)c1ccc2c(c1)Cc1cc(S(=O)(=O)NCC(=O)O)ccc1-2	none
CCC(=O)OCOc1ccc(/C=C2/CCC(CN(C)C)C2=O)cc1 (stereo unspecified)	CCR6 antag 89.9, CXCR6 block 82.0 (no result: APJ antagonist, APJ ag)
Cc1ccc(NC(=O)c2cc(N3C(=O)CCC3=O)ccc2N2CCOCC2)cc1	none
CCOc1ccc(CCNC(=O)c2ccc(CS(=O)Cc3ccccc3Cl)o2)cc1 (stereo unspecified)	none
CC(C)(C=O)C1=CC(=O)c2ccccc2C1=O	CCR6 antag 103, CXCR6 block 100 (no result: APJ antagonist, APJ ag)
CC(CCc1ccccc1)NC(=S)NC(=O)c1ccco1 (stereo unspecified)	none
Cc1c(C(=O)N2CCN(S(=O)(=O)c3cc(F)ccc3F)CC2)oc2ccccc12	none
CCCn1c2ccccc2c2nnc(SCC(=O)Nc3ncccn3)nc21	CCR6 antag 63, CXCR6 block 43
CC[n+]1c(/C=C/c2ccc(N(C)C)cc2)ccc2ccccc21	CCR6 antag 54.7 (no result: APJ antagonist, APJ ag)
COc1ccc(-n2nnnc2CNC(=O)c2ccc3c(c2)OCO3)cc1	none
Nc1c(O)ccc2c1C(=O)c1ccccc1C2=O	CCR6 antag 50.1 (no result: APJ antagonist, EBI2 antag, APJ ag, CXCR6 block)
CCOC(=O)/C=C/C(=O)Nc1cccc([N+](=O)[O-])c1	CXCR6 block 85.2 (no result: CCR6 antag)
O=C(Nc1cccc([N+](=O)[O-])c1)c1ccc2c(c1)C(=O)N(c1ccccn1)C2=O	none
O=C(NCCO)c1cccc(-c2cnc3c(Nc4cccc(OC(F)(F)C(F)F)c4)nccn23)c1	none (no result: APJ antagonist, CCR6 antag, APJ ag)
COc1ccc(N2CCN(C(=O)CN(Cc3ccc(Cl)cc3)S(C)(=O)=O)CC2)cc1	CXCR6 block 71
Cc1c(N=C2C=CC(=O)c3ccccc32)c(=O)n(-c2ccccc2)n1C	CCR6 antag 75.1 (no result: APJ antagonist, APJ ag)
Cc1nnc(SC(C)C(=O)Nc2ccc3ccccc3c2)n1C (stereo unspecified)	none
COc1ccc(NC(=O)/C(Cl)=C(/Cl)S(=O)(=O)Cc2ccccc2)cn1	EBI2 antag 60.9 (no result: APJ antagonist, APJ ag)
NS(=O)(=O)c1ccc(Nc2ccc([N+](=O)[O-])c3nonc23)cc1	CCR6 antag 63
CCOC(=O)C1CCCN(c2c(NCCCN(CC)c3ccccc3)c(=O)c2=O)C1 (stereo unspecified)	none
CCOC(=O)c1ccc(N2C(=O)C=CC2=O)cc1	CCR6 antag 113, CXCR6 block 101
Cc1ccc2nc(-c3ccc(-c4cccc(Cl)c4)cc3)c(NCc3ccccc3)n2c1	EBI2 antag 58
CS(=O)(=O)c1ccc(C(=O)OCC(=O)N2CCOCC2)cc1[N+](=O)[O-]	none (no result: APJ antagonist, CCR6 antag, APJ ag)
COc1cc(N/N=C(\C)c2ccc(O)c(C)c2)nc(-c2ccccc2)n1	EBI2 antag 57.5
CCCOC(=O)c1c(NC(=O)/C=C/c2cnn(C)c2C)sc(C(=O)OCC)c1C	none
O=C(CSc1nncs1)NNC(=O)c1ccco1	none
CCN(CC)c1ccc(/C=C2/C(=O)c3ccc(C(=O)O)cc3C2=O)cc1	CCR6 antag 77.3, CXCR6 block 55.5 (no result: APJ antagonist, APJ ag)
COC(=O)c1ccccc1NC1=C/C(=N\S(=O)(=O)c2ccc(C(=O)O)cc2)c2ccccc2C1=O	CCR6 antag 55.0
Cc1cc(Cl)c(S(=O)(=O)NC2CCCC2)cc1OCC(=O)NC1CCCCC1	EBI2 antag 44.5
COc1ccc(S(=O)(=O)N(C)CC(=O)NCCCn2ccnc2)cc1Cl	none
COC(=O)c1ccccc1NC1=C/C(=N\S(=O)(=O)c2cccs2)c2ccccc2C1=O	CCR6 antag 54.0, CXCR6 block 42.5
O=C1N=c2ccccc2=C1c1sc(NS(=O)(=O)Cc2ccccc2)nc1O	CCR6 antag 76.4
CCC(OC(=O)c1ccco1)C(=O)NC1CCCC1 (stereo unspecified)	none
Cc1ccc(NS(=O)(=O)c2cc([N+](=O)[O-])ccc2NNC(=S)Nc2cccc(Cl)c2)c(C)c1	CCR6 antag 81.2, CXCR6 block 58.4 (no result: APJ antagonist, APJ ag)
Cc1nc2cc(NC(=O)c3cccc(S(C)(=O)=O)c3)ccc2o1	none
CC(=O)Nc1sc(N/N=C\c2ccccc2F)nc1-c1cccs1	CCR6 antag 50
C=CC(=O)N1C/C(=C/c2ccc(Cl)cc2)C(=O)/C(=C\c2ccc(Cl)cc2)C1	CCR6 antag 61.8, EBI2 antag 74.7, CXCR6 block 49.7 (no result: APJ antagonist, APJ ag)
O=C(Nc1cccc(-c2nnc(-c3ccco3)o2)c1)c1ccccc1	none
COc1ccccc1S(=O)(=O)N(C)C[C@H]1OCc2cnnn2CCCC(=O)N([C@H](C)CO)C[C@H]1C	none (no result: APJ antagonist, CCR6 antag, APJ ag)
C=CCn1c2ccccc2c2nnc(SCC(=O)Nc3cc(C)on3)nc21	CCR6 antag 55
O=Nc1c(-c2c(O)[nH]c3cc(Br)ccc23)[nH]c2ccccc12	CCR6 antag 74.5, CXCR6 block 60.6
CCOC(=O)c1c(N)sc(-c2ccccc2)c1C	CCR6 antag 59.4
CNC(=S)N1N=C(c2ccc(C)cc2)CC1c1ccc(N(C)C)cc1 (stereo unspecified)	EBI2 antag 86.7
COc1cc2c(cc1OC)CN(C(=O)CCNS(=O)(=O)c1ccccc1F)CC2	none
CCOC(=O)C1CCN(Cc2ccccc2C(F)(F)F)CC1	none
N#Cc1nccnc1S(=O)(=O)c1cccs1	APJ antagonist 56 (no result: EBI2 antag, CXCR6 block)
CC(NC(C(=O)c1ccccc1)c1ccccc1)c1ccccc1 (stereo unspecified)	CCR6 antag 78, CXCR6 block 37 (no result: APJ antagonist, APJ ag)
O=C(NCCc1ccccc1)c1ccc(CS(=O)Cc2cccc(Cl)c2)o1 (stereo unspecified)	none
O=C(Oc1ccccc1/C=C\C(=O)c1cc2ccccc2o1)c1ccccc1	EBI2 antag 48
O=C(C#Cc1ccccc1)c1ccc([N+](=O)[O-])cc1	CCR6 antag 54.9, CXCR6 block 70.7
CC(C)C[C@H]1CN([C@@H](Cc2ccc(O)cc2)CN2CCC[C@H]2CN2C(=O)C(=O)NC[C@@H]2Cc2ccc(O)cc2)C(=O)C(=O)N1CCc1ccccc1	none (no result: APJ antagonist, CCR6 antag, APJ ag)
O=C(CCCN1C(=O)/C(=C/c2ccccc2Cl)SC1=S)NNC(=O)c1ccccc1	EBI2 antag 42
CC(=O)C[C@@H](O)CC(=O)[C@@H]1OC(=O)CCCCCc2ccccc21	none
Cc1ccc(C(C[N+](=O)[O-])n2nc(C)cc2C)cc1 (stereo unspecified)	none
CC1CCCN(CC(=O)Nc2ccc(S(=O)(=O)N3C(C)CCCC3C)cc2)C1 (stereo unspecified)	none (no result: APJ antagonist, CCR6 antag, APJ ag)
O=C(NCCCN1CCOCC1)c1cc(S(=O)(=O)N2CCCCC2)ccc1Cl	none (no result: APJ antagonist, CCR6 antag, APJ ag)
CCOC(=O)C1CCN(Cc2ccc(O)c3ncccc23)CC1	EBI2 antag 45.1
